Measurements of several laboratories.
Each line is one published result; the experiments were not run side by side.
Target: cAMP-dependent protein kinase catalytic subunit alpha (PRKACA, Homo sapiens, UniProt P17612)

COc1ncc2cc3ccccc3nc2c1C#N  remaining binding (cell-free assay, competition with immobilised ligand; 5 µM): 100%
Cc1cnc(Nc2ccc(C(=O)N3CCC(N4CCCC4)CC3)cc2)nc1-c1cc2ccccc2s1  remaining binding (binding, competition with immobilised ligand; 1 µM): 67%
Cc1c(NC(=O)c2cc(C(N)=O)nc3cc(F)ccc23)c(C(F)(F)F)nn1Cc1ccc(C#N)cc1  remaining binding (cell-free assay, competition with immobilised ligand; 1 µM): 78%
O=C(c1ccc(Nc2ncc(Cl)c(-c3cc4ccccc4s3)n2)cc1)N1CCC(N2CCCC2)CC1  remaining binding (binding, competition with immobilised ligand; 1 µM): 90%
C[C@@H](c1ccc(-n2cnc3c(N)ncnc32)cc1)N1CCc2nn(C)c(Cc3ccccc3)c2C1=O  remaining binding (binding, competition with immobilised ligand; 0.1 µM): 100%
CCN1CCN(Cc2ccc(C(=O)Nc3ccc(C)c(Oc4ccc5c(c4)CC(=O)N5)c3)cc2C(F)(F)F)CC1  remaining binding (binding, competition with immobilised ligand; 1 µM): 100%
CN(C)c1nccc(-c2cnc3ncccn23)n1  remaining binding (binding; 1 µM): 83%
O=C(N1CCS(=O)(=O)CC1)N1C[C@H](c2ccc(OC(F)(F)F)cc2)C[C@H](c2nc(C3CC3)no2)C1  remaining binding (cell-free assay, competition with immobilised ligand; 1 µM): 100%
C[C@@H]1CN(c2ccc3ncc(-c4ccc5[nH]nc(C6CC6)c5c4)n3n2)C[C@H](C)O1  remaining binding (binding, competition with immobilised ligand; 50 nM): 88%
COc1cnc(Nc2cccc(S(N)(=O)=O)c2)nc1N1CCN(c2ccccc2)C(=O)C1  remaining binding (binding, competition with immobilised ligand; 1 µM): 100%
N#Cc1ccccc1CSc1nnc2c(n1)[nH]c1ccccc12  remaining binding (binding, competition with immobilised ligand; 10 µM): 72%
CNC(=O)c1ccc(Nc2ncc(C(F)(F)F)c(NCc3nccnc3N(C)S(C)(=O)=O)n2)cc1  remaining binding (cell-free assay, competition with immobilised ligand; 0.1 µM): 100%
C[C@@H]1CCN(c2nccc(-c3cnn4ncccc34)n2)C1  remaining binding (binding; 1 µM): 100%
O=C(Nc1ccc(Oc2ccc(F)cc2)cc1)N1CCc2ncccc2[C@H]1c1ccc(F)cc1  remaining binding (cell-free assay, competition with immobilised ligand; 1 µM): 95%
O=C(NCC1CCOCC1)c1n[nH]cc1NC(=O)c1c(F)cccc1F  remaining binding (binding, competition with immobilised ligand; 1 µM): 100%
Nc1ncc2c(n1)-c1c([nH]c3ccc(C#CC4CC4)cc13)CCCC2  remaining binding (binding, competition with immobilised ligand; 1 µM): 86%
O=C(N[C@H]1CCCCC/C=C\C2C[C@@]2(C(=O)O)NC(=O)[C@@H]2C[C@@H](Oc3ccncc3)CN2C1=O)OC1CCCC1 (stereo partly drawn)  remaining binding (cell-free assay, competition with immobilised ligand; 1 µM): 92%
CN(C)c1ncc(F)c(-c2cnn3ncccc23)n1  remaining binding (binding; 1 µM): 86%
O=C(NCCCN1CCOCC1)c1ccc(Nc2nccc(-c3cc4ccccc4s3)n2)cc1  remaining binding (binding, competition with immobilised ligand; 1 µM): 95%
O=C(O)c1cc(-c2ccc(C3CCNCC3)cc2)c2ccc(-c3ccc(C(F)(F)F)cc3)cc2c1  remaining binding (cell-free assay, competition with immobilised ligand; 1 µM): 100%
CC1CCCN1c1nccc(-c2cnn3ncccc23)n1 (stereo not drawn)  remaining binding (binding; 1 µM): 100%
